Compound activity from PubChem BioAssay.
A selection: hits, their analogues and other compounds. The true share with any hit is near 6.5%.
PostGolgi yeast: growth inhibition of a yeast mutant, post-Golgi transport screen | inhibition, % at 10 µM | post-Golgi transport phenotypic cell assay | 98,000 tested, 0.9% active;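 also: yeast cells grown in 1536-well plates; yeast grown about 18 h at 30C before absorbance read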
PostGolgi ctrl: inhibits growth of the yeast control strain; efflux-deficient yeast background strain, growth absorbance A615, 16 h; inhibition, % at 10 µM; 98,000 tested, 5% active; AID 738
PTK2B oligo ant: blocks oligomerization of human Pyk2 in cells; AID 1347419; Q14289; z-score (the deposit names both 25 µM and 10 µM); 99,000 tested, 0.83% active; Q293 cells, Pyk2 FERM NanoBiT luminescence; active compounds read low;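 active = Z-score of -3 or lower, scaled per plate to the spread of control and sample wells; inactive = z-score above -3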;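 also: negative z-score means lost luminescence so less FERM oligomerization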
Candida biofilm: kills Candida albicans biofilms | C. albicans biofilm + clotrimazole, Alamar Blue | inhibition, % at 6 µM | 85,000 tested, 0.14% active;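 active = inhibition above 20%; inactive = inhibition below 20%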;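 also: preformed 24 hr biofilms exposed to compound for 48 hr; 0% = biofilm without compound and 100% = blank killed by clotrimazole plus chlorhexidine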
E coli WT exp: blocks growth of wild type E. coli BW25113; OD600 absorbance; growth inhibition, % at 100 µM; 98,000 tested, 0.15% active; AID 710;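 active = growth inhibition above about 50% at one test dose, limit read from the data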;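 also: growth measured after 20 h incubation at 37 °C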
Ecoli tolC: E. coli tolC mutant growth inhibition; E. coli BW25113 tolC mutant growth, OD615; growth inhibition, % at 10 µM (by protocol); 65,000 tested, 2.2% active;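 active = growth inhibition at or above a cutoff equal to the mean over every tested compound plus 3 SD, cut at about 60% in these data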;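 also: growth measured after 20 h incubation at 37 °C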
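Test system: E. coli BW25113 ΔtolC::kan bacteria | Medium: Kanamycin-containing LB broth (50 µg/mL) | Dosing: One dose of 10 µM final | Times: 20 h incubation with compound, 37 °C | Detection: Optical density read at 615 nm | Read-out basis: Percent growth inhibition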
The depositor's hits bear a star; / = not tested or not shown. Rule as the data show it, unless noted: active = inhibition above about 30%; inactive = the rest.

SMILES | PostGolgi yeast | PostGolgi ctrl | PTK2B oligo ant | Candida biofilm | E coli WT exp | Ecoli tolC
S=c1[nH]nc(COc2ccccc2)n1/N=C/c1ccc(Br)s1 | -2 | 31* | 0.8 | / | -2 | /
CCCc1c(C)[nH]c2ccc(NC(C)=O)cc2c1=O | -3 | 4 | -0.81 | 0 | 0 | /
N#Cc1ccc(CSc2ncnc3c2cnn3Cc2ccccc2)cc1 | -1 | 39* | -1.1 | 9 | -16 | 38
CN=Cc1sc2ccccc2c1O | -5 | 13 | 1 | 5 | 6 | -28
O=C(COC(=O)c1ccccc1Nc1cccc(C(F)(F)F)c1)NCc1ccco1 | 3 | 23 | -1 | -2 | 0 | /
CC1Cc2ccccc2N1C(=O)CSc1nc(N)cc(=O)[nH]1 (stereo not drawn) | -7 | 3 | / | / | -2 | /
CSc1nc(N)nc(-c2cccs2)c1C#N | -4 | 19 | -2 | / | 2 | /
COC(=O)C1=C(C)N=C2SC(C)C(=O)N2C1c1cccc(F)c1 (stereo not drawn) | 4 | -11 | -3.6* | 0 | 11 | 5
Cc1cnn(C(=S)NCC2CCCO2)c1 (stereo not drawn) | 7 | -6 | 0.23 | 4 | 3 | -30
CNc1oc(-c2ccc(C)cc2)nc1P(=O)(c1ccccc1)c1ccccc1 | 6 | 26 | -0.5 | / | 4 | /
COc1cc(S(=O)(=O)N(Cc2ccccn2)Cc2ccccc2Cl)ccc1-n1cnnn1 | / | / | -0.86 | 10 | / | /
CC1(C)CC2CC(C)(CN2C(=O)c2cc(-c3ccccc3O)on2)C1 (stereo not drawn) | 11 | 78* | / | 3 | -10 | 95*
C/C(Nc1ccccc1)=C(/C#N)C(N)=O | -3 | 0 | -0.48 | -4 | 6 | /
O=C(CSc1nnc2scc(-c3ccccc3)n12)Nc1nsc(-c2ccc(Cl)cc2)n1 | / | / | -1.2 | / | / | 18
NC(=O)c1cc(-c2ccccc2)nc(N2CCCCCC2)n1 | 18 | 37* | -1.9 | -1 | -5 | -5
Cc1cccc(Cn2c(=O)n(Cc3ccco3)c(=O)c3ccccc32)c1 | -3 | 20 | -1.9 | 2 | -17 | 91*
COCCCn1c(SCc2nnc(-c3ccccc3)o2)nc2sc3c(c2c1=O)CCC3 | 63* | 100* | 0.34 | / | -4 | /
COc1ccccc1NS(=O)(=O)c1cccc(C(=O)OCC(=O)Nc2cc(C)on2)c1 | -2 | 28 | -0.65 | 3 | 0 | /
c1cnc(SCCOc2ccc3c(c2)CCC3)nc1 | -8 | 9 | -0.4 | 46* | 0 | /
CCOc1ccc(OCC)c(S(=O)(=O)NCc2ccccn2)c1 | 2 | 4 | 1.3 | -2 | 5 | /
Cc1ccc2c(c1)c1c(n2CC(O)Cn2c(C)nc3ccccc32)/C(=N\O)CCC1 (stereo not drawn) | -9 | 23 | -0.01 | 6 | 3 | 78*
O=C(NCc1ccc2c(c1)OCO2)C1CCCN1C(=O)Nc1cccc(Cl)c1 (stereo not drawn) | 16 | -2 | 0.38 | -1 | -1 | -11
Clc1ccc(-n2ncc3c(NCc4ccccn4)ncnc32)cc1 | -3 | 32* | 1.4 | 4 | -3 | 12
CC(=O)c1cccc(S(=O)(=O)NC2CC2)c1 | / | / | 0.63 | / | / | /
Cc1[nH]nc2c1C(c1ccccc1F)CC(=O)N2 (stereo not drawn) | 1 | 1 | 1.6 | 11 | 10 | -9
SMILES | PostGolgi yeast | PostGolgi ctrl | PTK2B oligo ant | Candida biofilm | E coli WT exp | Ecoli tolC
Cc1ccc2nc(C(F)(F)F)c(C#N)c(N)c2c1 | -5 | 36* | -1.9 | / | -2 | -1
O=C(COC(=O)c1ccccc1[N+](=O)[O-])c1ccc(C2CCCCC2)cc1 | -7 | 34* | 0.57 | / | -8 | /
CCc1cc(-c2n[nH]c(=S)n2-c2ccccc2C)cs1 | -8 | -1 | -1.2 | / | 7 | /
S=C(NCc1ccco1)N1CCN(Cc2ccc(Cl)cc2Cl)CC1 | 8 | 32* | 0.23 | / | -3 | /
N#Cc1cccc(C(c2nnnn2C2CCCC2)N2CCC(Cc3ccccc3)CC2)c1 (stereo not drawn) | / | / | -4.4* | 8 | / | /
COc1ccccc1C(=O)Nc1ccc(S(=O)(=O)N2CCc3ccccc32)cc1 | 4 | 34* | -2.7 | -1 | -5 | /
CC(C)C(=O)NC(NC(=S)Nc1cccc2cccnc12)C(Cl)(Cl)Cl (stereo not drawn) | 7 | 15 | -0.28 | / | 0 | /
Cc1cc(C)c(S(=O)(=O)c2ccccc2C)c(Oc2ccccc2)n1 | 3 | 30* | -0.31 | / | -10 | /
O=C(CNC(=O)Cn1ccc2ccccc2c1=O)NCCCN1CCCCCC1 | -4 | 12 | -0.59 | 8 | 5 | 4
Cc1nc(SC2CCOC2=O)c2c(C)c(C)sc2n1 (stereo not drawn) | 9 | 36* | -0.07 | / | -5 | /
Cc1nc(SCC(O)CO)c([N+](=O)[O-])[nH]1 (stereo not drawn) | -6 | 6 | 0.12 | 6 | 6 | /
CCCC/C(O)=C1\C(=O)CC(C)(C)CC1=Nc1ccccc1OC | 9 | 31* | -0.9 | 8 | 0 | /
COc1ccccc1CCNC(=O)CCn1c(=O)oc2ccccc21 | 5 | 16 | / | 8 | 4 | /
CC1CCCCN1Cc1ccc(-c2nn[nH]n2)cc1 (stereo not drawn) | 1 | 45* | 0.59 | 9 | -7 | -11
N#C/C(=C\c1ccc(Cl)cc1)c1nc2ncccc2[nH]1 | 27 | 48* | -0.84 | / | -7 | /
CCC1(CC)C(=O)C(C)(C)C(=O)OC1c1cccs1 (stereo not drawn) | -1 | 11 | -0.15 | 3 | 8 | 6
CC(C)n1c(C(=O)OCC(=O)NCc2ccc3c(c2)OCO3)cc2occc21 | -5 | 13 | 2.5 | 6 | 4 | 64*
COC(/C=C/Nc1ccc(C)c(C)c1)=C(C#N)C#N | 2 | 25 | 1.1 | / | -9 | /
Nc1c(C(=O)Nc2ccc(Br)cc2)sc2nc(-c3ccco3)ccc12 | 12 | -2 | 0.92 | / | -11 | /
CC(C)N1C(=O)c2ccccc2C1C(=O)NC1CCCCCC1 (stereo not drawn) | 1 | -12 | 2.7 | 8 | 5 | 1
O=S1(=O)C=C(Sc2nc3cc(Cl)ccc3o2)c2ccccc21 | 14 | 39* | -0.97 | / | -1 | 6
O=C(CNCCC1=CCCCC1)Nc1ccccc1N1CCCCC1 | 2 | 27 | -1.4 | 6 | 10 | 100*
CSc1ccc(S(=O)(=O)N2CCN(Cc3ccc4c(c3)OCO4)CC2)cc1 | 55* | 53* | / | -3 | -12 | 35
Cc1ccc(Cl)cc1NC1=C/C(=N\S(=O)(=O)c2cccs2)c2ccccc2C1=O | 50* | 66* | -4.4* | / | -16 | /
Cc1ccc(C(=O)NCCNc2ccc(Cl)cc2[N+](=O)[O-])o1 | 2 | 31* | -0.78 | / | 23 | /
Cc1ccc(C)c(-n2c(C)cc(/C=N/NC(=O)c3c(C)nc4cc(C)ccn34)c2C)c1 | / | / | 0.22 | 1 | / | /
